Shown are actives, neighbours in structure and some others; about 2.1% of the full set was active somewhere.
LMPTP block: blocks human LMPTP phosphatase. recombinant LMPTP-A, OMFP fluorogenic substrate, fluorescence intensity. 0.22% of 360,000 active. inhibition, % at 20 µM. AID 651560. P24666;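 active means compounds that cut the enzyme signal by at least half of the control window in the single-dose screen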
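Assay system: LMPTP-A, protein tyrosine phosphatase of low molecular weight / Medium: pH 6.0 Bis-Tris buffer with DTT and Triton X-100 / Schedule: 50 min enzyme reaction at room temperature, protected from light / Measured by: endpoint fluorescence intensity from OMFP dephosphorylation / Read-out basis: % inhibition relative to no-enzyme and uninhibited control wells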
DNMT1 inh: inhibitors of human DNMT1 | inhibition (reported as % activation of signal), % at 10 µM | P26358 | 0.83% of 360,000 active | DNMT1 molecular beacon, Hinp1I cleavage, fluorescence; in the data active means inhibition above about 50%
STEP inh: blocks human striatal-enriched tyrosine phosphatase | P54829 | recombinant STEP, OMFP fluorogenic substrate, fluorescence | inhibition, % at 20 µM | 0.25% of 360,000 active;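 active means inhibition at 20 µM, scaled per plate between control wells, above about 37%, limit read from the data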
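Also added – OMFP at 25 µM · Test system – STEP tyrosine phosphatase · Technique – FITC-channel fluorescence of OMFP product · Schedule – 20 min at room temperature, dark · Evaluation – control-normalized % inhibition with plate pattern correction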
Scp1 inh: inhibitors of human Scp-1 phosphatase | Q9GZU7 | Recombinant Scp1, phosphopeptide, malachite green phosphate absorbance | inhibition, % at 20 µM | 0.88% of 340,000 active;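 active means inhibition above about 50% at 20 µM, limit read from the data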
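Test system: SCP-1 catalytic domain; Buffer or medium: Acidic Tris acetate buffer with magnesium and detergent; Also added: Phosphorylated 17-residue peptide substrate; Compound: single 20 µM dose, 1% DMSO; Schedule: enzyme reaction 45 min at room temperature, colour 5 min, stabilisation 30 min; Signal: Phosphate-binding colour reagent, absorbance read at 630 nm.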
GRK2 inh: human GRK2 inhibition via aptamer displacement. P25098. bead flow cytometry, FAM-aptamer displacement from GRK2. inhibition of aptamer binding, % at 10 µM. 0.59% of 330,000 active;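 active means inhibition of aptamer binding above 40%, roughly 3 SD of noise, on plates passing a quality check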;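 further: median bead fluorescence of bound FAM aptamer so fluorescent compounds give negative values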
SUMO1-SIM PPI: alters human SUMO1 binding to SIM partners | P63165 | SUMO1 binding to a labelled peptide, TR-FRET, 1 h | inhibition, % at 20 µM | 0.33% of 360,000 active | AID 602429; in the data active means inhibition above about 37%
Beacon interf DR: shows spectral interference in the DNMT1 beacon assay. shares compounds with DNMT1 inh. molecular beacon fluorescence, spectral interference counter-screen. IC50, µM. 200 tested, under 10 active. AID 602382; call rule not given here
DNMT1 confirm: DNMT1 inhibition confirmation, single concentration; shares compounds with DNMT1 inh; inhibition, % at 10 µM; 8% of 2,300 active; DNMT1 molecular beacon HinP1I cleavage, fluorescence;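 active means average inhibition of at least 30% in the single-concentration confirmation test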
Beacon interf: shows spectral interference in the DNMT1 beacon assay; shares compounds with DNMT1 inh; DNMT1 molecular beacon spectral interference counterscreen, fluorescence 485/520; activation (fluorescence interference), % at 10 µM; 1% of 2,300 active;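 active means activation of at least 30% at 10 µM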;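 further: DNMT1 catalytic domain with a HinP1I cleavage step and a FAM/dabcyl DNA beacon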
Hits are given with their value; . = inactive; / = no result given.

SMILES	LMPTP block	DNMT1 inh	STEP inh	Scp1 inh	GRK2 inh	SUMO1-SIM PPI	DNMT1 confirm	Beacon interf	others
CC[n+]1c(C)sc2c3ccsc3ccc21	.	.	.	.	.	.	/	/
Cc1nn(Cc2ccc(Cl)c(Cl)c2)c(C)c1NC(=O)c1cc(-c2ccc3c(c2)OCO3)on1	.	76.2	.	.	.	.	.	.
Cc1cc2oc(C(=O)NCCc3ccc(S(N)(=O)=O)cc3)cc(=O)c2cc1C	.	.	.	.	.	.	/	/
COc1ccc(NC(=O)CCS(=O)(=O)c2ccc3c(c2)NC(=O)C(C)S3)cc1OC (stereo not drawn)	.	.	.	.	.	.	/	/
CCN(CC)CCCNC(=O)CNC(=O)c1nn(-c2ccc(OC)cc2)c(=O)c2ccccc12	.	.	.	.	.	.	/	/
Cc1ncc([N+](=O)[O-])n1CCOC(=O)Nc1ccc([N+](=O)[O-])cc1	.	.	.	.	.	.	/	/
O=C(COC(=O)c1ccc(NS(=O)(=O)c2cccs2)cc1)NCc1ccco1	.	92	.	92	.	40	71	.	Beacon interf DR=.
COCCN=C1Sc2nc3cc4c(cc3cc2CN1CC1CCCO1)OCO4 (stereo not drawn)	.	.	.	.	.	.	/	/
COc1ccc(-c2ccc3sc4ccccc4c(=O)c3c2)cn1	.	55.8	.	.	.	.	.	.
O=S(=O)(NCc1ccccc1)c1cccc2nsnc12	.	85.3	.	.	.	.	.	.
COCCNC(=O)c1cccc(OC2CCN(Cc3ccc(Cl)c(F)c3)CC2)c1	.	.	.	.	.	.	/	/
O=C(CSc1nnc2ccccn12)Nc1cccc(-c2nc3ccccc3s2)c1	.	61	.	.	.	.	.	.
O=C(Nc1ccccc1)Nc1nnc(/C=C/c2ccccc2Cl)s1	.	89	.	.	.	.	.	.
Cn1c(=O)c(Nc2ccc(O)cc2)c2c3c(cccc31)C(=O)c1ccccc1-2	.	62	.	.	.	.	.	.
C=CCC[C@@H](Cc1ccc(F)cc1)C(=O)OC[C@@H](Cc1c[nH]c2ccccc12)NC(=O)[C@H](CC=C)CC(=O)N[C@H](CO)Cc1ccccc1	.	71	.	.	.	.	.	.
O=C(Nc1ccc2c(c1)[C@H]1C[C@@H](CC(=O)N3CCOCC3)O[C@@H](CO)[C@H]1O2)C1CCOCC1	.	.	.	/	/	.	/	/
COc1ccccc1NC(=O)c1c(NC(=O)c2ccco2)sc2c1CCC2	.	.	.	.	.	.	/	/
CCOC(=O)c1cc(-c2ccc(C)cc2)n(CC(=O)NCc2ccco2)c1C	.	50	.	.	.	.	.	.
Cc1cc(N/N=C/c2ccc(O)cc2)nc(NS(=O)(=O)c2ccccc2)n1	.	83	41	.	74	.	.	.
CCC(C)(C)NC(=O)CN(Cc1ccc(OC)cc1)C(=O)CCC(=O)Nc1nccs1	.	.	.	.	.	.	/	/
COCCCn1c(C(=O)Nc2ccc3c(c2)OCO3)cc2c(=O)n3cccc(C)c3nc21	.	83	.	/	/	.	.	.
C=CC[C@@H](CC(=O)N[C@@H](CO)Cc1ccccc1)C(=O)NC[C@@H](OC(=O)[C@@H](CC=C)Cc1ccc(F)cc1)c1ccccc1	.	66	.	.	.	.	.	.
C=CCC[C@@H](Cc1ccc(F)cc1)C(=O)OC[C@@H](Cc1c[nH]c2ccccc12)NC(=O)[C@@H](CC=C)CC(=O)N[C@H](CO)Cc1ccccc1	60	74	.	.	.	.	.	.
O[C@@H]1C[C@H](c2ccc(Cl)cc2)N(Cc2cccs2)C[C@H]1n1cc(C2CC2)nn1	.	.	.	/	/	.	/	/
Cc1ccc(S(=O)(=O)N(CC(=O)N/N=C/c2cccc(Cl)c2)c2cccc3cccnc23)cc1	.	52.6	.	.	.	.	.	.
SMILES	LMPTP block	DNMT1 inh	STEP inh	Scp1 inh	GRK2 inh	SUMO1-SIM PPI	DNMT1 confirm	Beacon interf	others
Cc1ccc(Cn2cc(CN3CC(N4CCN(C5CCN(C)CC5)CC4)CS3(=O)=O)nn2)cc1 (stereo not drawn)	.	/	/	/	/	.	/	/
Cc1ccc(-n2cccc2/C=C2\C(=N)N3N=C(c4ccco4)SC3=NC2=O)cc1	.	87.2	63.2	97.4	.	103.8	.	.
Nc1nc(N2CCN(C(=O)c3ccco3)CC2)nc2ccccc12	.	.	.	.	.	.	/	/
C#CCn1c(=NC(=O)c2cccs2)sc2cccc(OC)c21	.	58	.	.	.	.	.	33
COc1ccc(-c2cc(C(=O)Nc3ccc(S(=O)(=O)Nc4onc(C)c4C)cc3)c3ccccc3n2)cc1OC	.	.	.	.	.	.	/	/
O=C(CC1Oc2ccccc2NC1=O)NC1CC1 (stereo not drawn)	.	97	.	/	.	.	.	.
COc1ccccc1NS(=O)(=O)c1cc(NC(=O)C(C)(C)C)ccc1N1CCOCC1	.	.	.	.	.	.	/	/
CCN(c1ccccc1)S(=O)(=O)c1cc(NC(=O)CSc2n[nH]c(=O)[nH]c2=O)ccc1Cl	.	65.4	.	.	.	.	.	.
O=C(c1ccc(Cl)cc1)N1CCC2CC1c1cc(-c3ccccc3)ccc12 (stereo not drawn)	.	.	.	.	/	.	/	/
Nc1c(C(=O)N/N=C/c2ccc(Cl)cc2)cnn1-c1ccccc1	.	.	.	.	.	.	/	/
Cc1cc(/C=C2/C(=O)N(C)C(=S)N2C)c(C)n1C1CC1	.	.	.	.	.	.	/	/
COc1cccc(NC(=O)CSc2nnc(Cc3cccn3C)n2-c2ccc(F)cc2)c1	.	76	.	.	.	.	.	.
Cc1nc2sccn2c(=O)c1CCN1CCC(=C(c2ccc(F)cc2)c2ccc(F)cc2)CC1	.	59	.	.	.	.	.	.
O=C1/C(=C/c2ccco2)Cc2ccccc21	.	59	.	.	.	.	.	.
O=C1NC[C@@H](CCCCN2C[C@H](Cc3ccc(O)cc3)N(CC3CCCCC3)C(=O)C2=O)N(Cc2ccccc2)C1=O	.	/	/	/	/	.	/	/
Cc1ccc(CNC(=O)CSc2nc(=O)n3ccc(C)cc3n2)cc1	.	.	.	/	/	.	/	/
O=C(CCc1nc2ccccc2c(=O)[nH]1)Nc1nnc(SCc2ccccc2)s1	.	67	.	.	.	.	.	.
COc1ccc(Cc2c(-c3ccco3)nc3ccc(Br)cn23)c(C)c1	.	102	.	/	/	.	.	.
Cc1cc2ccccc2cc1CN1CCOCC1	.	58	.	.	.	.	.	.
CC(=O)NCc1ccc(C(=O)CSc2nnc(C3CC3)n2C2CC2)cc1	.	.	.	.	.	.	/	/
CC(=O)NN1C(=O)/C(=C/c2ccc(Br)o2)SC1=S	.	88	.	.	.	.	.	.

Compound activity deposited in PubChem BioAssay by several laboratories.
